From ChEMBL document CHEMBL3611976, “Synthesis of new 4-phenylpyrimidine-2(1H)-thiones and their potency to inhibit COX-1 and COX-2” (Eur J Med Chem, 2015) come the findings set out here.

Activity calls are given as the source filed them. The rule behind the calls is not given here.

Assay [1] deals with T1, Prostaglandin G/H synthase 2 (Homo sapiens) (UniProt P35354).
T1 sequence (whole entry): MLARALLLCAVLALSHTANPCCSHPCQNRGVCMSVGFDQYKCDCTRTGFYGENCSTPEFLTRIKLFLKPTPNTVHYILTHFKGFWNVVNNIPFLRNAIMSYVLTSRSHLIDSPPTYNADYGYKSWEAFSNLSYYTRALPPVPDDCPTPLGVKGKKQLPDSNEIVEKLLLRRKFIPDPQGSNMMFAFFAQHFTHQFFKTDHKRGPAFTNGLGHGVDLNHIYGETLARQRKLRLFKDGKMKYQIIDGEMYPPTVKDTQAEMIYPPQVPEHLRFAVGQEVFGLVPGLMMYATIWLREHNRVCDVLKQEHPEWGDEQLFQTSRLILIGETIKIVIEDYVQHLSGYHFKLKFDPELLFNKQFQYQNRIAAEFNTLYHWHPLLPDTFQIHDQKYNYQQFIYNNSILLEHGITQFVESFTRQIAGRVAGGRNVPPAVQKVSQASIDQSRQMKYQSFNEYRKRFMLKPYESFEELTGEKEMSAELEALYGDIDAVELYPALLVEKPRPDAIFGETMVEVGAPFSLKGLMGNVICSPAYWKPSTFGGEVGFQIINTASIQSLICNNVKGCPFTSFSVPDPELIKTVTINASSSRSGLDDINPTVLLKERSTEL
Description: Inhibition of COX2 in differentiated human THP1 cells assessed as […] LPS-induced COX2 gene expression at 50 ug/ml preincubated for 1 hr followed by LPS induction measured after 3 hrs by real-time PCR analysis. The conditions noted are these: THP-1. It counts as cell-based. The method, boiled down: (§1)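 THP-1 monocytes differentiated to macrophages with 12 nM PMA for 48 h. Cells were treated with compound ([…]) for 1 h, with 0.1% DMSO as calibrator. They were then stimulated with LPS O55:B5 at 7.5 ng/ml, except the DMSO well, for another 3 h. Cells were washed twice with cold PBS. Total RNA was extracted and reverse-transcribed. TaqMan qPCR was run in duplicate with GAPDH as reference.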

Assay [2] in a line: Downregulation of NF-kappaB1 gene expression in differentiated human THP1 cells stimulated with LPS at 50 ug/ml preincubated for 1 hr followed by LPS stimulation measured after 3 hrs by real-time PCR analysis. It counts as functional, cell-based. The following applies: THP-1. The procedure, abridged:
as §1
(In general: Quantitative PCR measures a nucleic acid by following its amplification.)

Assay [3] addresses Prostaglandin G/H synthase 1 (Ovis aries) (UniProt P05979). In words: Inhibition of ram seminal vesicles COX-1 using arachidonic acid as substrate at 50 ug/ml preincubated for 5 mins followed by substrate addition after 20 mins by competitive PGE2 EIA method.
The target of assay [4] is T2, Prostaglandin G/H synthase 2 (Ovis aries, UniProt P79208).
T2 sequence (P79208 whole entry): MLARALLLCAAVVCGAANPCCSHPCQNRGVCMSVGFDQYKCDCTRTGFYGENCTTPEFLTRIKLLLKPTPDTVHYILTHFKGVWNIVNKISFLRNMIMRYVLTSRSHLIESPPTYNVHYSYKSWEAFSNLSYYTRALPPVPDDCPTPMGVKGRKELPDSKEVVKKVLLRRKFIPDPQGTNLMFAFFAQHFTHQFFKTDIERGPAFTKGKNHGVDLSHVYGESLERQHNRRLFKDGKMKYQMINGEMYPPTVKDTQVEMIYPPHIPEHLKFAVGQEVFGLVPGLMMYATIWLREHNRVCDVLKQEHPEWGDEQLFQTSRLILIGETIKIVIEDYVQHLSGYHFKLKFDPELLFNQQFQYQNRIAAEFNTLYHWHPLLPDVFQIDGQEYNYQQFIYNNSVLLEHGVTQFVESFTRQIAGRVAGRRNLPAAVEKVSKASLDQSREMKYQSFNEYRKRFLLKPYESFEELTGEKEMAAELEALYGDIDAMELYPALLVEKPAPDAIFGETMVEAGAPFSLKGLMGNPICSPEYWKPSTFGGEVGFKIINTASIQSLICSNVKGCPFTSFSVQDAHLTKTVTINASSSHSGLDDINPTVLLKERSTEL
Description: Inhibition of sheep placental cotyledons COX-2 using arachidonic acid as substrate preincubated for 5 mins followed by substrate addition after 20 mins by competitive PGE2 EIA method. The method, boiled down: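 Purified sheep placental PGHS-2 at 0.2 units/well in 0.1 M Tris/HCl with 18 mM epinephrine hydrogen tartrate, hematin and Na EDTA. Samples were preincubated for 5 min at room temperature, then arachidonic acid in ethanol was added to start the reaction. After 20 min at 37 °C the reaction was stopped with 10% formic acid. PGE2 was measured by competitive EIA absorbance, and inhibition was calculated relative to a blank.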

Chain of Prostaglandin G/H synthase 1 (Ovis aries) (P05979 whole entry, looked up): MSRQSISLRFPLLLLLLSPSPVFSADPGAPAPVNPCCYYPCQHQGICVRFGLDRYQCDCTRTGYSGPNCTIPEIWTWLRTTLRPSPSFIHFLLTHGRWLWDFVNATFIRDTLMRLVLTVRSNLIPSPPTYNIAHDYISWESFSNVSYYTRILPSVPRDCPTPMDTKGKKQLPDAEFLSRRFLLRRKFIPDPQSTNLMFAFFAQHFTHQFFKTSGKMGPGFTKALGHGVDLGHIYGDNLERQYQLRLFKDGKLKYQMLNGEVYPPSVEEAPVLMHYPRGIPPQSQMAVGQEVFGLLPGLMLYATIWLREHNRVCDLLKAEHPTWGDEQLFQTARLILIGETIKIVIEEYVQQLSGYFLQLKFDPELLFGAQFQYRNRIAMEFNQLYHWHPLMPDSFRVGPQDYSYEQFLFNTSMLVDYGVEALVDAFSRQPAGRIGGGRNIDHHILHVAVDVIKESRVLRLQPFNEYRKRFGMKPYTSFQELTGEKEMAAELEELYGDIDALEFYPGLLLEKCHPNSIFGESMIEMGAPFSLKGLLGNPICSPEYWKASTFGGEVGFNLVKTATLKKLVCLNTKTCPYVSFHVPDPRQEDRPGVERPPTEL

The term inhibition denotes the percentage by which the read-out fell short of the control. As to `CC1=CC(c2ccccc2)NC(=S)N1` (stereo unspecified), the inhibition entry in assay [1] is “Active”. For the same compound, in assay [2], the result was Active. Further, in assay [3], the inhibition entry was “inactive”. A word on the IC50: it is the concentration that inhibits the measured activity by half. A low value points to greater potency in that assay. Take `CC1=CC(c2ccccc2[N+](=O)[O-])NC(=S)N1` (racemic): in assay [4], the half-maximal inhibitory concentration (IC50) was found to be 50 µM. Besides, the inhibition entry in assay [1] is “Active”. The outcome in assay [2] was Active. The same compound returned an inhibition in assay [3] of 53%. `CC1=CC(C(C)C)NC(=S)N1` (racemic): the inhibition result in assay [3] was “inactive”. Still for that read-out and setting: then `CC1=CC(c2ccc(Br)cc2)NC(=S)N1` (racemic), with 15.4%; and `CC1=CC(c2ccc(C(F)(F)F)cc2)NC(=S)N1` (racemic), with 0.92%; and `CC1=CC(c2ccc(Cl)cc2)NC(=S)N1` (racemic), with 10.3%.

Consider `CC1=CC(c2ccc(Cl)cc2Cl)NC(=S)N1` (racemic), for which the inhibition entry in assay [3] was “inactive”. On the same count and under the same terms, the same measure for `CC1=CC(c2ccc(F)cc2)NC(=S)N1` (racemic): “inactive”; for `CC1=CC(c2ccc([N+](=O)[O-])cc2)NC(=S)N1` (racemic): 29.8%. In turn, `CC1=CC(c2ccccc2Cl)NC(=S)N1` (racemic) came in with an inhibition in assay [3] of 3.06%. The same measure, in the same setting: the same measure for `COc1ccc(C2C=C(C)NC(=S)N2)cc1` (racemic): 33.2%.
